Measurements collected from several papers.
Compare with care: the assays were run in different laboratories.
Target: SRSF protein kinase 3 (SRPK3, Homo sapiens, UniProt Q9UPE1)

C#Cc1cnc(Nc2ccnc(CO)c2)nc1Nc1ccccc1S(C)(=O)=NC#N (centres unmarked)
remaining signal (cell-free assay; 1 µM): 47%

CCCCC(=O)Nc1ccc(-c2ccc3ncn(CCC)c(=O)c3c2)cn1
remaining binding (binding, competition with immobilised ligand; 0.5 µM): 92%

CC#CC(=O)N1CCC[C@H]1c1nc(-c2ccc(C(=O)Nc3ccccn3)cc2)c2c(N)nccn12
inhibition (enzyme activity, inhibitor; 1 µM): 0%

N#Cc1ccc(NC(=O)Nc2ccccc2)cc1
inhibition (cell-free assay, competition with immobilised ligand; 25 µM): 90.3%

CN1CCN(C(=O)c2ccc(NC(=O)Nc3ccc(N(C)c4ccnc(Nc5ccc(CS(C)(=O)=O)cc5)n4)cc3)cc2)CC1
remaining binding (binding; 1 µM): 7.7%

CC(C)S(=O)(=O)c1ccc2nccc(Nc3ccc4sc(C5CCCC5)nc4c3)c2c1
activity vs control (enzyme activity, inhibitor; 1 µM): 110%

C=CC(=O)N1CCC[C@@H](n2nc(-c3ccc(Oc4ccccc4)cc3)c3c(N)ncnc32)C1
inhibition (enzyme activity, inhibitor; 1 µM): 16%

Cc1ccc(NC(=O)c2ccnc(C(F)(F)F)c2)cc1-c1cc(OCCO)nc(N2CCOCC2)c1
remaining binding (binding; 1 µM): 93%
